Measurements from ChEMBL document CHEMBL1921735, “Antibacterial optimization of 4-aminothiazolyl analogues of the natural product GE2270 A: identification of the cycloalkylcarboxylic acids” (J Med Chem, 2011).
Values after ≈ are worked out from the molar mass of the structure shown. Active and inactive are the calls of the source. Unless noted, the rule behind the calls is not given here.

Tests used:
Staphylococcus aureus [1] = assay: Antibacterial activity against Staphylococcus aureus ATCC 01001 infected in thigh of CD1 mouse assessed as prevention of colony formation at 32 mg/kg, ip administered 2 hrs post infection measured after 12 hrs; type: functional, organism-based; set-up: dose 32 mg/kg
Outline: (§1)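 Female CD1 mice (21−25 g), made neutropenic with cyclophosphamide ip at 150 mg/kg (day −4) and 100 mg/kg (day −1). Left thigh infected im with 0.05 mL S. aureus ATCC 01001 (7.5 × 10^5 cfu/thigh), grown 16 h at 36 °C in cation-supplemented Mueller Hinton. Treatment given 2 h post-infection, four mice per group. At 12 or 24 h thighs were excised, homogenized in 0.9% NaCl, serially diluted and plated on blood agar for cfu.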

Staphylococcus aureus [2] = assay: Antibacterial activity against Staphylococcus aureus ATCC 01001 infected in thigh of CD1 mouse assessed as prevention of colony formation at 32 mg/kg, ip administered 2 hrs post infection measured after 24 hrs; type: functional, organism-based; set-up: dose 32 mg/kg; outline: as §1
Enterococcus faecalis [3] = assay: Antibacterial activity against Enterococcus faecalis isolate NB04025 infected in CD1 mouse assessed as protection against bacterial infection administered immediately after infection measured on day 5; type: functional; conditions: isolate NB04025, 120 h
Outline: (§2)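 Mouse lethal systemic infection: ip injection of 1 × 10^8 cfu/mouse (10−100× minimal lethal dose), E. faecalis in 50% sterile rat fecal extract, S. aureus in 0.9% NaCl. Therapy by tail-vein bolus at several doses, six mice per group. Started immediately for E. faecalis; at 1 and 5 h post-inoculation for S. aureus.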

Rattus norvegicus [4] = assay: Cmax in Sprague-Dawley rat at 75 mg/kg, iv bolus; type: ADME, organism-based; set-up: dose 75 mg/kg, route intravenous; conditions: in vivo
Outline: (§3)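 Male Sprague−Dawley rats (220−270 g, ~6−10 weeks) with dual jugular vein cannulae, fasted overnight and for 8 h post-dose, given iv bolus (N = 2 or 3). Blood was collected into K2EDTA tubes and plasma was obtained. Plasma was protein-precipitated with acetonitrile containing glyburide internal standard, then analysed by LC−MS/MS (C18, 0.1% formic acid water/acetonitrile gradient).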

[5] = AUC in Sprague-Dawley rat at 75 mg/kg, iv bolus; type: ADME, organism-based; set-up: dose 75 mg/kg, route intravenous; conditions: plasma; outline: as §3
[6] = Cmax in Sprague-Dawley rat at 1 mg/kg, iv bolus; type: ADME, organism-based; set-up: dose 1 mg/kg, route intravenous; conditions: in vivo; outline: as §3
Streptococcus pyogenes = assay: Antibacterial activity against Streptococcus pyogenes ATCC BAA-595 by CLSI M07-A8 method; type: functional
Outline: (§4)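 Broth microdilution MIC run per CLSI M07-A8 (2009).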

[7] = Oral bioavailability in Sprague-Dawley rat; type: ADME, organism-based; conditions: in vivo
[8] = Volume of distribution at steady state in Sprague-Dawley rat at 25 mg/kg, iv bolus; type: ADME, organism-based; set-up: dose 25 mg/kg, route intravenous; conditions: in vivo, read-out: Vdss; outline: as §3
[9] = Clearance in Sprague-Dawley rat at 75 mg/kg, iv bolus; type: ADME, organism-based; set-up: dose 75 mg/kg, route intravenous; conditions: in vivo; outline: as §3
Streptococcus pneumoniae = assay: Antibacterial activity against Streptococcus pneumoniae by CLSI M07-A8 method; type: functional, organism-based; outline: as §4
Staphylococcus aureus [10] = assay: Antibacterial activity against Staphylococcus aureus ATCC 49951 infected in CD1 mouse assessed as protection against bacterial infection administered 5 hrs post infection measured on day 5; type: functional; outline: as §2
Staphylococcus aureus [11] = assay: Bacteriostatic activity against Staphylococcus aureus ATCC 01001 infected in thigh of CD1 mouse assessed as prevention of colony formation at 40 mg/kg, ip administered 2 hrs post infection measured after 12 hrs; type: functional, organism-based; set-up: dose 40 mg/kg; outline: as §1
[12] = Clearance in Sprague-Dawley rat at 1 mg/kg, iv bolus; type: ADME, organism-based; set-up: dose 1 mg/kg, route intravenous; conditions: in vivo; outline: as §3
Enterococcus faecalis [13] = assay: Antibacterial activity against Enterococcus faecalis ATCC 29212 by CLSI M07-A8 method; type: functional; outline: as §4
[14] = Volume of distribution at steady state in Sprague-Dawley rat at 75 mg/kg, iv bolus; type: ADME, organism-based; set-up: dose 75 mg/kg, route intravenous; conditions: in vivo, read-out: Vdss; outline: as §3
[15] = AUC in Sprague-Dawley rat at 1 mg/kg, iv bolus; type: ADME, organism-based; set-up: dose 1 mg/kg, route intravenous; conditions: plasma; outline: as §3
[16] = Volume of distribution at steady state in Sprague-Dawley rat at 1 mg/kg, iv bolus; type: ADME, organism-based; set-up: dose 1 mg/kg, route intravenous; conditions: in vivo, read-out: Vdss; outline: as §3
Enterococcus faecium = assay: Antibacterial activity against Enterococcus faecium 7130724 by CLSI M07-A8 method; type: functional; outline: as §4
Staphylococcus aureus [17] = assay: Antibacterial activity against Staphylococcus aureus ATCC 01001 infected in thigh of CD1 mouse assessed as prevention of colony formation at 80 to 320 mg/kg, ip administered 2 hrs post infection measured after 24 hrs; type: functional, organism-based; outline: as §1
Staphylococcus aureus [18] = assay: Antibacterial activity against Staphylococcus aureus ATCC 01001 infected in thigh of CD1 mouse assessed as prevention of colony formation at 80 to 320 mg/kg, ip administered 2 hrs post infection measured after 12 hrs; type: functional, organism-based; outline: as §1
[19] = Plasma protein binding in Sprague-Dawley rat; type: ADME, cell-free; conditions: read-out: PPB
Outline: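 Rat plasma protein binding was determined in triplicate by rapid equilibrium dialysis. Samples were quantified by LC−MS/MS after acetonitrile precipitation with glyburide internal standard.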

Rattus norvegicus [20] = assay: Dose normalized AUC in Sprague-Dawley rat at 1 mg/kg, iv bolus; type: ADME, organism-based; set-up: dose 1 mg/kg, route intravenous; conditions: in vivo; outline: as §3
[21] = Cmax in Sprague-Dawley rat at 25 mg/kg, iv bolus; type: ADME, organism-based; set-up: dose 25 mg/kg, route intravenous; conditions: in vivo; outline: as §3
Rattus norvegicus [22] = assay: Dose normalized AUC in Sprague-Dawley rat at 75 mg/kg, iv bolus; type: ADME, organism-based; set-up: dose 75 mg/kg, route intravenous; conditions: in vivo; outline: as §3
[23] = Chemical stability of the compound in 15% v/v NaOH, 5% PEG-300, 0.9% saline, 55% v/v water at pH 7.2 to 7.8; type: physicochemical; conditions: buffer
[24] = Clearance in Sprague-Dawley rat at 25 mg/kg, iv bolus; type: ADME, organism-based; set-up: dose 25 mg/kg, route intravenous; conditions: in vivo; outline: as §3
Staphylococcus aureus [25] = assay: Bacteriostatic activity against Staphylococcus aureus ATCC 01001 infected in thigh of CD1 mouse assessed as prevention of colony formation at 80 mg/kg, ip administered 2 hrs post infection measured after 24 hrs; type: functional, organism-based; set-up: dose 80 mg/kg; outline: as §1
[26] = AUC in Sprague-Dawley rat at 25 mg/kg, iv bolus; type: ADME, organism-based; set-up: dose 25 mg/kg, route intravenous; conditions: plasma; outline: as §3
Rattus norvegicus [27] = assay: Dose normalized AUC in Sprague-Dawley rat at 25 mg/kg, iv bolus; type: ADME, organism-based; set-up: dose 25 mg/kg, route intravenous; conditions: in vivo; outline: as §3
Staphylococcus aureus [28] = assay: Antibacterial activity against methicillin-resistant Staphylococcus aureus isolate A4.018 by CLSI M07-A8 method; type: functional
Staphylococcus aureus [29] = assay: Bacteriostatic activity against Staphylococcus aureus ATCC 01001 infected in thigh of CD1 mouse assessed as prevention of colony formation at 80 mg/kg, po administered 2 hrs post infection measured after 24 hrs; type: functional, organism-based; set-up: dose 80 mg/kg; outline: as §1
Staphylococcus aureus [30] = assay: Bacteriostatic activity against Staphylococcus aureus ATCC 01001 infected in thigh of CD1 mouse assessed as prevention of colony formation at 80 mg/kg, po administered 2 hrs post infection measured after 12 hrs; type: functional, organism-based; set-up: dose 80 mg/kg; outline: as §1

For `CCCCCCCCCC(=O)N[C@@H](Cc1c[nH]c2ccccc12)C(=O)N[C@H](CC(N)=O)C(=O)N[C@@H](CC(=O)O)C(=O)N[C@@H]1C(=O)NCC(=O)N[C@@H](CCCN)C(=O)N[C@@H](CC(=O)O)C(=O)N[C@H](C)C(=O)N[C@@H](CC(=O)O)C(=O)NCC(=O)N[C@H](CO)C(=O)N[C@@H]([C@H](C)CC(=O)O)C(=O)N[C@@H](CC(=O)c2ccccc2N)C(=O)O[C@@H]1C`, the Activity (Staphylococcus aureus [1]) was “Active” and the Activity (Staphylococcus aureus [2]) was “Active”.

`CNC(=O)C[C@@H]1NC(=O)c2csc(n2)-c2ccc(-c3nc(NC(=O)[C@H]4CC[C@H](C(=O)O)CC4)cs3)nc2-c2csc(n2)-c2csc(n2)[C@H]([C@@H](O)c2ccccc2)NC(=O)CNC(=O)c2nc(sc2COC)[C@H](C(C)C)NC(=O)c2nc1sc2C` gave an ED50 (Enterococcus faecalis [3]) of 0.6 mg/kg, a Cmax (Rattus norvegicus [4]) of over 1000 µM and an AUC [5] of 2860 µM·h. The Cmax [6] was 5 µM, the MIC (Streptococcus pyogenes) was 4 µg/mL (≈ 3.2 µM) and the bioavailability [7] was under 0.1%. For the same compound, the Vd [8] was under 0.1 L/kg, the clearance [9] was 0.4 mL/min/kg and the Activity (Streptococcus pneumoniae) was “Active”. For the same compound, the ED50 (Staphylococcus aureus [10]) was 5.2 mg/kg, the Activity (Staphylococcus aureus [11]) was “Active” and the clearance [12] was 6.7 mL/min/kg. The MIC (Enterococcus faecalis [13]) was 0.06 µg/mL (≈ 0.048 µM), the Vd [14] was under 0.1 L/kg and the AUC [15] was 3 µM·h. For the same compound, the Vd [16] was under 0.1 L/kg, the MIC (Enterococcus faecium) was 0.06 µg/mL (≈ 0.048 µM) and the Activity (Staphylococcus aureus [17]) was “Active”. The Activity (Staphylococcus aureus [18]) was “Active”, the fraction unbound [19] was under 0.01 and the AUC/dose (Rattus norvegicus [20]) was 3 µM·h/mg/kg. The Cmax [21] was 320 µM, the AUC/dose (Rattus norvegicus [22]) was 38.2 µM·h/mg/kg and the Stability [23] was over 1 weeks. For the same compound, the clearance [24] was 1 mL/min/kg, the Activity (Staphylococcus aureus [25]) was “Active” and the AUC [26] was 343 µM·h. For the same compound, the AUC/dose (Rattus norvegicus [27]) was 13.7 µM·h/mg/kg and the MIC (Staphylococcus aureus [28]) was 0.125 µg/mL (≈ 0.1 µM).

With `CC(=O)NC[C@H]1CN(c2ccc(N3CCOCC3)c(F)c2)C(=O)O1` the Activity (Staphylococcus aureus [29]) was “Active” and the Activity (Staphylococcus aureus [30]) was “Active”.

For `CNC(=O)C[C@@H]1NC(=O)c2csc(n2)-c2ccc(-c3nc(NC(=O)O[C@H]4CC[C@H](C(=O)O)CC4)cs3)nc2-c2csc(n2)-c2csc(n2)[C@H]([C@@H](O)c2ccccc2)NC(=O)CNC(=O)c2nc(sc2COC)[C@H](C(C)C)NC(=O)c2nc1sc2C`, the ED50 (Enterococcus faecalis [3]) was 0.2 mg/kg, the MIC (Streptococcus pyogenes) was 2 µg/mL (≈ 1.58 µM) and the Activity (Streptococcus pneumoniae) was “Active”. For the same compound, the ED50 (Staphylococcus aureus [10]) was 4.3 mg/kg, the MIC (Enterococcus faecalis [13]) was 0.06 µg/mL (≈ 0.0474 µM) and the MIC (Enterococcus faecium) was 0.03 µg/mL (≈ 0.0237 µM). It also gave a Stability [23] of over 1 weeks and an MIC (Staphylococcus aureus [28]) of 0.125 µg/mL (≈ 0.0987 µM).
